Test results taken from the RNAGym collection of RNA variant scans (doi:10.1126/science.aae0568).
This sample holds only a part of the variants without activity.

B1: tRNA (parent)
chain: GUUCCGUUGGCGUAAUGGUAACGCGUCUCCCUCCUAAGGAGAAGACUGCGGGUUCGAGUCCCGUACGGAACG

Variants of: B1
Test: yeast fitness relative to wild type (ratio to wild type); higher = fitter; tRNA-Arg(CCU), competitive growth, 37 C, YPD
In short: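 Variants of the tRNA-Arg(CCU) gene were chemically synthesised with a 3% per-site mutation rate across 69 sites and placed at the native genomic locus in Saccharomyces cerevisiae. Six parallel replicates of the pooled strains were competed in YPD at 37°C for 24 hours, and gene amplicons from the start and end populations were read by 100-nucleotide paired-end sequencing. Darwinian fitness relative to wild type was derived from changes in genotype frequencies. Genotypes required ≥ 100 starting reads, and estimates < 0.5 were set to 0.5.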

Variant | yeast fitness
GAUCGGUUGGGGUUUCGGUAACGCGUCUUCCUCCUAAGGAGAAGACUGCGGGUUCGAGUCCCGUACGGAACG [U2A C5G C11G A14U A15U U16C C29U] | ≤ 0.5
GAUUCGUUGGCGUAAUGGUAACGCGUCACUCUCCUAAGGAGAAGACUGCGGGUUCGAGUGCCGUAGGGAACG [U2A C4U U28A C30U C60G C66G] | ≤ 0.5
GAUCGGUUGGGGUAAUGGUGACGCGUCUCCCUCCUAAGGAGAAGACUGCGGGUUCGAGUCCCGUACGGAACG [U2A C5G C11G A20G] | ≤ 0.5
GAUCCGUUGGUGUAAUGGUAACGCGUCUCCCUCCUAAGGAGAAGACUCCGGGUUCGAGUCCCGUACGGAACG [U2A C11U G48C] | ≤ 0.5
GAUCCGUUGGGGUAAUAGUUACGCGUCUCCCUGCUAACGAGAAGACUGCGGGUUCGAGUCCCGUACGGAGCG [U2A C11G G17A A20U C33G G38C A70G] | ≤ 0.5
GAUCGGUUGGCGUGAUGGUAACGCGUCUCGCUCCUAAGGAGAAGAUUGCGGGUUCGAGUCCCGUACGGAACG [U2A C5G A14G C30G C46U] | ≤ 0.5
GAUCCGUUGGUGUAAUGGGAACGCGUCUCCCUCCUAAGGAGAAGACUGCGGGUUUGAGUCCCGUACGGAACG [U2A C11U U19G C55U] | 0.571
GAUCGGUUGGCGUAAUGGUAACGCGUCUCCCUCCUAAGGAGAAGACUGCGGGAUCGAGUCCCGUAUGGAACG [U2A C5G U53A C66U] | ≤ 0.5
GAUCUGUUGGCGUAAUGGUAACACGUCUCCCUCCUAGGGAGAAGACUGCGGGUUCGAGUCCCGUACGGGUCG [U2A C5U G23A A37G A69G A70U] | 0.845
GAUCUGUUGGCGUAAUGGUAACGUGUCUCCCUCCUAAGGAGAAGACUGCGGGUCCGAAUCCCGUACGGAACG [U2A C5U C24U U54C G58A] | 0.569
GAUCCGUUGGUGUAAUGGUAACGCGUCUGCCUCCUACGGAGUAGACUGCGGGUUCGGGUCCCGUACAGAACG [U2A C11U C29G A37C A42U A57G G67A] | ≤ 0.5
GAUCAGUUGGCGUAAUGGUAACGCGUCUCCCUCCUAAGGAGAAGACUGCGGGUUCGAGUCCCGCACGGAACG [U2A C5A U64C] | 0.595
GAUCGGUAGGCGUAAUGGUAACGCGUCUCCCUCCUAAGGAGAAGACUGCGGGUUCGAGUCACGUACGGAACG [U2A C5G U8A C61A] | ≤ 0.5
GAUCCGUUGGGGUAAUGGUAACGCGUCUCCCUCCUAAGGUGAAGACUGCGGGUUCGAGUCCCGUACGGAACG [U2A C11G A40U] | 0.544
GAUCCGUUGGGGUAAUGGUAACGCGUGUCCCUCCUAAGGAGAAGACUGCGGGUACGAGUCCCGUAUGGAACG [U2A C11G C27G U54A C66U] | ≤ 0.5
GAUCCGUUGGGGUAAUGGUAACGCGUCUCCCUCCUAAGGAGAAGACUGAGGGUUCGAGUUCCGUACGCAACG [U2A C11G C49A C60U G68C] | 0.608
GAUCCGUUGGUGUAAUGGUAACCCGUAUCCCUCCUAAGGAGAAGACUGCUGGUUCGAGUCCCGUACGGAACG [U2A C11U G23C C27A G50U] | ≤ 0.5
GAUCGGUUGGCGUAAUGGUAACGCGUCUCCCUCCUAUGGAGAAGACUGUGGGUUCGAGUCUCGUACGGAACG [U2A C5G A37U C49U C61U] | ≤ 0.5
GAUCUGUUGGCGUAAUGGUAACACGUCUCCCUCCUAGGGAGAAGACUGCGGGUUCGAGUCCCGUACGGAACG [U2A C5U G23A A37G] | 0.689

Variant | yeast fitness
GAUCGGUUGGCGUAAUGGUAACGUGUCUCGCUCCUAAGGAGAAGACUGGGGGUUCGAGUCGCGUACGGAACG [U2A C5G C24U C30G C49G C61G] | ≤ 0.5
GAUCGGUUGGCGUAAUGGUAACGUGUCUCGCUCCUAAGGAGAAGACUGCGGGUUCGAGUCCCGUACGGAACG [U2A C5G C24U C30G] | ≤ 0.5
GAUCUGUUGGCGUAAUGGUAACGCGUCUCCCUCCUAAGGAAAAGACUGCGGGUUCGAGUCCCGUACGGAACG [U2A C5U G41A] | ≤ 0.5
GAUCAGUUGGCGUAAUGGUAACGCGUCUCCCUCCUAAGGAGAAGACUGCGGGUUCGAGUCCCGUACGGAACG [U2A C5A] | 0.611
GAUCCGUUGGGGUAAUGGUAACGCGUCUCACUCCUAAGGAGAAGACUGCGGGUUCGGGUCCCGUACGGAACG [U2A C11G C30A A57G] | ≤ 0.5
GAUCAGUUGGCGUAAUGGUAACGCGUCUCCCUCCUAAGGAGAAGACUGCGGGGUCGAGUCCCGUACGGAACG [U2A C5A U53G] | 0.514
GAUCCGUUGGAGUGAUGGUAACGCGUCUUCCUCCUAAGGAGAAGACUGCGGGUUCGAGUCCCGUCCGGAACG [U2A C11A A14G C29U A65C] | 0.568
GAUCCGUUGGGGUAAUGGUAACGCGUCUCCCUCUUAAGGAGUAGACUGCGGGUUCGAGUCCCGUACGAAACG [U2A C11G C34U A42U G68A] | ≤ 0.5
GAUCCGUUGGUGUAAUGGUAACCCGUAUCCCUCCUAAGGAGAAGACUGCGGGUUCGAGUCCCGUACGGUACG [U2A C11U G23C C27A A69U] | ≤ 0.5
GAUCGGUUGGGGUAAUGGCGACGCGUCUCCCUCCUAAGGAGAAGACUGCGGGUUCGAGUCCCGUACGGAACG [U2A C5G C11G U19C A20G] | ≤ 0.5
GAUCAGUUCGCGUAACGGUAACGCCUCUCCCUCCUAAGGAGAAGACUGCGGGUUCGAGUCCCGUCCGGAACG [U2A C5A G9C U16C G25C A65C] | ≤ 0.5
GAUCUGUUGGCGUAAUGGUAUCGCGUCUCGCUCCUAAGGAGAAGACUGCGGGUUCGAGUCCCGUACGGAUCG [U2A C5U A21U C30G A70U] | ≤ 0.5
GAUCCGUUGGGGUAAUGGUAGCGCGUCUCCCUCCUAGGGAGAAGACUGCGGGUUCGAGUCCCGUACGGAACG [U2A C11G A21G A37G] | ≤ 0.5
GAUCCGUUGGUGUAAUGGUAACGCGUCUCCCUCCUAAGGAGAAGACUGCGGGUUCGACUCCCGUACGGAACG [U2A C11U G58C] | 0.678
GAUCUGUUGGCGUAAUGGUAACGCGUCUGCCUCCUAUGGAGAAGACUGCGGGUUCGAGUCCCGUACGGAACG [U2A C5U C29G A37U] | 0.512
GAUCCGUUGGGGUAAUGGUAACGCGUCUCCCUCCUAAGGAGAAGACAACGGGUUCGAGUCCCGUAUGGAUCG [U2A C11G U47A G48A C66U A70U] | ≤ 0.5
GAUCAGUUGGUGUAAUGGUAACGCGUGUCCCUCCUAAGGAGAAGACUGCGGGUUCGAGUACCGUACGGAACG [U2A C5A C11U C27G C60A] | ≤ 0.5
GAUCGGUAGGCGUAAUGGUAACGCGUCUCCCUCCUAAGGAGAAAACUACCGGUUCGAGUCCCGUACGGAACG [U2A C5G U8A G44A G48A G50C] | ≤ 0.5
